The sample as a whole holds a higher share of hits than the screen did.
FGF22 binding = binders of recombinant human FGF22 by thermal shift; Q9HCT0; SYPRO orange fluorescence; percent of sucrose octasulfate shift, DMSO zero; activity (Tm shift, normalised), % at 9.99 µM; hit rate 1.5% among 340,000;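 active = mean Tm shift, scaled 0 neutral to 100 positive control, at about 1.3% or above, every replicate too, limit read from the data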
Target sequence (Q9HCT0 whole entry, looked up): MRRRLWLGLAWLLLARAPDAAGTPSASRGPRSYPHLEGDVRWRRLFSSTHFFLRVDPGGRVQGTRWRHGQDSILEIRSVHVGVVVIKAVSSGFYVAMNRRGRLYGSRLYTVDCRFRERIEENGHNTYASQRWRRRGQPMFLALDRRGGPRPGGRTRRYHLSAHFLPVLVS
S100A4 inh HTS = S100A4-myosin IIA interaction inhibition; S100A4/TAMRA-MyoIIA peptide fluorescence polarization; P26447; inhibition, % at 10.7 µM; hit rate 0.14% among 360,000;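 active = mean inhibition of at least 70% across replicates, with every replicate also reaching that level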
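Test system: S100A4 monomer protein. Medium: HEPES buffer with Ca2+, pH 7.2. Reagent: fluorescent myosin IIA peptide, 5 nM. Compound dosing: single-point compound testing. Timing: 5 min between mix addition and reading. Benchmarks: DMSO neutral and TFP positive wells.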
ERAP1 inh = inhibitors of human ERAP1 aminopeptidase; Q9NZ08; recombinant ERAP1, Leu-AMC fluorescence, 60 min; inhibition, % at 10.7 µM; hit rate 0.15% among 340,000; AID 652197;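 active = mean replicate inhibition of at least 30%, or all replicates individually reaching that 30% level; inactive = mean below 30% and not every replicate reaching it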
ERp5 inh = blocks human ERp5 reductase activity on insulin | AID 651711 | ERp5 insulin aggregation, absorbance 650 nm, 90 min | Q15084 | hit rate 0.05% among 350,000 | inhibition, % at 9.99 µM;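 active = mean replicate inhibition above about 25%, with every replicate also reaching it, limit read from the data, passing the limit was not always enough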
PDI inh = inhibitors of human protein disulfide isomerase; hit rate 0.052% among 350,000; P07237; AID 588391; inhibition, % at 10 µM; PDI insulin aggregation turbidity, A650, 90 min;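 active = mean inhibition across replicates of 30% or more, whatever share of single replicates reach that level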
Target sequence (P07237 whole entry, looked up): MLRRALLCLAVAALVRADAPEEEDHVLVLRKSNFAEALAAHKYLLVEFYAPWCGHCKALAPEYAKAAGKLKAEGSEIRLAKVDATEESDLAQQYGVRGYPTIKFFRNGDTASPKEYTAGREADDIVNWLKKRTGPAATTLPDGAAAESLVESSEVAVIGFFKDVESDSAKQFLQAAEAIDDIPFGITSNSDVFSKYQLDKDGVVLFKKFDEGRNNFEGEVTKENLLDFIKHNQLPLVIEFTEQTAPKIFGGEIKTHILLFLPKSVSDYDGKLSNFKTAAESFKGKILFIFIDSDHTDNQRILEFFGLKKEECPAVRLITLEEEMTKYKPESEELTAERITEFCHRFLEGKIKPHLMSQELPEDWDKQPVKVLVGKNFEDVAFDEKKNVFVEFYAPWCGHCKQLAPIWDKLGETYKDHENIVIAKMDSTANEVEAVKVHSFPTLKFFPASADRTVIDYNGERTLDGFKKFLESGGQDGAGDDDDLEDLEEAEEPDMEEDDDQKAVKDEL
Each line names hits and unclear results; the compound was inactive in the other large screens.

O=C(NCc1ccco1)C1CCCN1C(=O)Nc1cccc(Cl)c1 (configuration not stated)	FGF22 binding 43.4
CS(=O)(=O)N1CCN(c2ccccc2[N+](=O)[O-])CC1	FGF22 binding 43.3
O=C(NNC(=O)c1ccc2ccccc2c1)c1cccc(F)c1	none
CCNS(=O)(=O)c1ccc(CCC(=O)N2CCCC2)cc1	none
O=C(C[C@H]1C/C=C\CC[C@H](Cc2ccc(F)cc2)C(=O)O[C@@H](c2ccccc2)CNC1=O)N[C@@H](CO)Cc1ccccc1	FGF22 binding 44
O=C(C[C@H]1CC[C@H](NC(=O)C2CC2)[C@@H](CO)O1)NCCCN1CCOCC1	none (no result: PDI inh)
Oc1cccc2ccc(/C=C/c3c(F)cccc3Cl)nc12	FGF22 binding 43
COCC(=O)N1[C@@H]2Cn3c(ccc(/C=C/c4ccccc4)c3=O)[C@H]1[C@@H](C(=O)N1CCOCC1)[C@@H]2CO	ERAP1 inh 128 (no result: PDI inh)
CN(C)Cc1ccc(CNC(=O)c2ccc(Cl)c(S(=O)(=O)NC3CC3)c2)cc1	none
O=c1ccc2[n+]([O-])c3ccc(O)cc3oc-2c1	S100A4 inh HTS active (no result: FGF22 binding, ERAP1 inh)
O=C(NCCc1nc2ccccc2[nH]1)c1ccc([N+](=O)[O-])cc1	none
Cc1ccc(S(=O)(=O)Nc2cccc3c2O[C@H](CN(C)Cc2ccc(C(=O)Nc4ccccc4N)cc2)[C@@H](C)CN([C@@H](C)CO)C3=O)cc1	FGF22 binding 1.4 (no result: PDI inh)
COc1ccc(NC(=O)N[C@@H]2CC[C@H](CCNS(=O)(=O)c3cccc(Cl)c3)O[C@H]2CO)cc1	S100A4 inh HTS inconclusive (no result: PDI inh)
Cc1ccccc1S(=O)(=O)N1[C@@H](c2ccc(F)cc2)C(C(=O)O)=CC[C@H]1c1ccc(Cl)cc1	FGF22 binding 2.2
O=C(Nc1ccsc1C(=O)O)c1cccc(Oc2ccccc2)c1	none
C[C@@H]1CN([C@@H](C)CO)C(=O)c2cccc(NS(=O)(=O)c3ccc(F)cc3)c2O[C@H]1CN(C)S(=O)(=O)c1ccccc1	ERp5 inh 46 (no result: PDI inh)
COc1ccc(NC(=O)CN(C)CC(=O)Nc2sc3c(c2C(N)=O)CCC3)cc1	none
CC(=O)Nc1cccc(C(=O)/C=C/c2ccc(F)cc2)c1	none
O=C(NC(=S)NCCCN1CCOCC1)c1ccc([N+](=O)[O-])cc1	FGF22 binding 43
COc1cccc(CN2CCN(CCc3ccccc3)C(CCO)C2)c1OC (configuration not stated)	FGF22 binding 44
CCN(CC)C(=O)Cn1cc(C(=O)C(=O)N2CC=C(c3ccccc3)CC2)c2ccccc21	FGF22 binding 43
CCCCNc1c([N+](=O)[O-])ncn1C	none
O=C(C[C@H]1C/C=C\CC[C@H](Cc2ccc(F)cc2)C(=O)O[C@@H](c2ccccc2)CNC1=O)N[C@H](CO)Cc1ccccc1	none (no result: ERAP1 inh)
CN(C)C(=O)[C@H]1[C@H](CO)[C@H]2Cn3c(cccc3=O)[C@@H]1N2C(=O)c1ccccc1	S100A4 inh HTS 126 (no result: PDI inh)
Cc1cc(C(=O)COC(=O)/C=C/c2ccc(F)cc2)c(C)n1C	none
C[N+]1(CC2COC3(CCCCC3)O2)CCCCC1 (configuration not stated)	ERAP1 inh 54
O=C(N[C@@H](Cc1c[nH]c2ccccc12)C(=O)O)c1ccc(Cl)cc1	FGF22 binding 43.7
Cc1ccc2c(c1)sc(=NC(=O)C1CC1)n2C	none
N#Cc1cnn(-c2cccc(Cl)c2)c1N	FGF22 binding 43
CS(=O)(=O)N1CCN(c2ccc(NC(=S)NC(=O)c3ccc4c(c3)OCO4)cc2)CC1	FGF22 binding 43.5
COc1ccc(S(=O)(=O)N(C)C[C@@H]2OCCCC[C@@H](C)Oc3ccc(NC(=O)Nc4ccc(C(F)(F)F)cc4)cc3C(=O)N([C@H](C)CO)C[C@@H]2C)cc1	S100A4 inh HTS 99 (no result: PDI inh)
CCN1C(=O)Nc2cccc3cccc1c23	none
Cc1ccc(NC(=O)CN(C)C(=O)c2ccc(NC(=O)CC3SC(N4CCCC4)=NC3=O)cc2)cc1 (configuration not stated)	FGF22 binding 44
CCOc1ccc(C(=O)NCC(=O)NCCCn2nc(C)cc2C)cc1OCC	none
Cc1nc(SCc2ccc(O)c([N+](=O)[O-])c2)n[nH]1	none
C[C@H]1CN([C@@H](C)CO)C(=O)c2cc(C#CCN(C)C)cnc2O[C@H]1CN(C)Cc1ccc2c(c1)OCO2	none (no result: PDI inh)
O=C1NC(Cc2ccc(O)cc2)c2nc3cc(F)ccc3c(=O)n2-c2cc(Cl)ccc21 (configuration not stated)	none (no result: PDI inh)
C[C@H]1CN([C@@H](C)CO)C(=O)Cc2cc(NC(=O)Nc3cccc4ccccc34)ccc2O[C@@H]1CN(C)Cc1ccc(C(=O)Nc2ccccc2N)cc1	none (no result: PDI inh)
C[C@@H]1CN([C@H](C)CO)C(=O)c2cc(NS(=O)(=O)c3ccc(Cl)cc3)ccc2O[C@@H]1CN(C)C(=O)NC1CCCCC1	none (no result: PDI inh)
CCCCCCCCCCCCCCCC[N+](C)(C)CC	ERAP1 inh 77
CCOC(=O)c1ccc(NC(=O)c2c(NC(=O)CCC(=O)O)sc3c2CCCCC3)cc1	FGF22 binding 44
CCOC(=O)C1CCN(CC(=O)N(CC(C)C)c2c(N)n(CC(C)C)c(=O)[nH]c2=O)CC1	FGF22 binding 44
CCCCCCCCCCOC(=O)Cn1c(COc2ccccc2)[n+](C)c2ccccc21	ERAP1 inh 48.8
CO[C@@H]1CN(C)C(=O)c2ccc(NS(=O)(=O)c3ccccc3C)cc2OC[C@H](C)N(C)C[C@@H]1C	none (no result: PDI inh)
C=CCSc1nc(C)c(CC(=O)OCCCC)c(=O)[nH]1	none (no result: FGF22 binding, S100A4 inh HTS, ERAP1 inh, ERp5 inh)
CCCNC(=O)CN1C(=O)NC(CCc2ccccc2)C1=O (configuration not stated)	none
CCSc1nnc(CNC(=O)c2ccccc2F)n1-c1ccccc1OC	FGF22 binding 43
COc1ccc(CNC(=O)CN(Cc2ccccc2)C(=O)CCC(=O)Nc2ccccn2)cc1	none
COc1ccc(N2CCN(C(=O)CSc3ccc(C)cc3)CC2)cc1	FGF22 binding 44
O=C(CCNc1n[nH]c(=O)[nH]c1=O)N/N=C/c1ccc(C(F)(F)F)cc1	FGF22 binding 43
C[n+]1ccccc1/C=C/c1cc(Br)ccc1O	none

Compound activity as filed in PubChem BioAssay.
